Experimental findings from the array DNA melting data of Ke et al. (doi:10.1101/2024.01.08.574731) are described below.

Data set [1] is described as follows: melting temperature; fluorescence melt of hairpins on a sequencing array, two-state fit, raised by 9.35 °C to match UV melts. The note with it: sodium 0.088 M. In short, it runs like this: (§1)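 To match UV melts, fitted temperatures were raised by 9.35 °C. These fits were bootstrapped two-state models that gave melting temperature and folding enthalpy, combined by inverse variance over four replicates. The input was normalised Cy3 fluorescence of library hairpins with annealed Cy3 and quencher oligos on a sequenced MiSeq flow cell, imaged in 50 mM Na-HEPES pH 8.0, 25 mM NaCl in 2.5 °C steps up to 60 °C.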

A short description of data set [2]: folding enthalpy; higher = less favourable; fluorescence melt of hairpins on a sequencing array, two-state fit. The note with it: sodium 0.088 M. In short, it runs like this:
as §1

With GCGAACGAAAGTTACCGC ((((((....)))..))), the Tm in data set [1] stood at 37.7 °C. Further, the folding enthalpy in data set [2] is -22.1 kcal/mol.

As for GCGAACGAAAGTTCACGC ((((((....)))..))), the Tm in data set [1] is 48.9 °C. In addition, in data set [2], the folding enthalpy was -22.9 kcal/mol.

Turning to GCGAACGAAAGTTCTCGC ((((((....)))..))), the Tm in data set [1] worked out at 45.6 °C. Also, the folding enthalpy in data set [2] was -18.8 kcal/mol.

On to GCGAACGAAAGTTGCCGC ((((((....)))..))), for which the Tm in data set [1] is 42.4 °C. In addition, in data set [2], the folding enthalpy is -16.6 kcal/mol.

In the case of GCGAACGAAAGTTGCGC ((((((....))).))), the Tm in data set [1] was 53.9 °C. Also, the folding enthalpy in data set [2] is -36.9 kcal/mol.

In the case of GCGAACGAAAGTTTACGC ((((((....)))..))), the Tm in data set [1] stood at 43 °C. The folding enthalpy in data set [2] was -21.2 kcal/mol.

For the sequence GCGAACGAAAGTTTTCGC ((((((....)))..))), the Tm in data set [1] stood at 44.1 °C. Moreover, the folding enthalpy in data set [2] was -26.6 kcal/mol.

As for GCGAACGCGAAAGCGCGC (((..(((....)))))), in data set [1], the Tm is 60.1 °C. The folding enthalpy in data set [2] is -14.7 kcal/mol.

As to GCGAACGGAAACATTCGC (((((.(....).))))), in data set [1], the Tm was determined as 48.2 °C. The folding enthalpy in data set [2] was -32.7 kcal/mol.

Consider GCGAACGGAAACGCTCGC ((((.((....)).)))), for which, in data set [1], the Tm is 55.7 °C. Further, the folding enthalpy in data set [2] was -41.5 kcal/mol.

Take GCGAACGTCGC ((((...)))): in data set [1], the Tm worked out at 45.8 °C. In addition, the folding enthalpy in data set [2] is -18.8 kcal/mol.

Turning to GCGAAGCATCGC ((((....)))), in data set [1], the Tm stood at 59.5 °C. For the same sequence, the folding enthalpy in data set [2] is -8.14 kcal/mol.

Consider GCGAAGCGAAAGCAACGC (((..((....))..))), for which the Tm in data set [1] stood at 48.4 °C. Besides, in data set [2], the folding enthalpy was -11 kcal/mol.

As to GCGAAGCGAAAGCAGCGC (((..((....))..))), in data set [1], the Tm came to 57.7 °C. Further, the folding enthalpy in data set [2] was -16.6 kcal/mol.

GCGAAGCGAAAGCTAAGC ((..(((....)))..)): the Tm in data set [1] was found to be 54.4 °C. In data set [2], the folding enthalpy was -16.5 kcal/mol.

With GCGAAGCGAAAGCTCCGC (((.(((....))).))), in data set [1], the Tm was 50.9 °C. Moreover, in data set [2], the folding enthalpy was -36.7 kcal/mol.

GCGAAGGGAAACCCTCGC ((((.((....)).)))): the Tm in data set [1] came out at 53.4 °C. The folding enthalpy in data set [2] is -42.3 kcal/mol.

In the case of GCGAAGGGAAACTTTCGC (((((.(....).))))), the Tm in data set [1] is 51 °C. Further, the folding enthalpy in data set [2] is -30.2 kcal/mol.

On to GCGAAGGTCGC ((((...)))), for which the Tm in data set [1] stood at 49.9 °C. The folding enthalpy in data set [2] is -15.3 kcal/mol.

Turning to GCGAATCCTCGC ((((....)))), the Tm in data set [1] was found to be 46.3 °C. Further, in data set [2], the folding enthalpy is -24.5 kcal/mol.

Take GCGAATCGAAAGATGCGC (((.(((....))).))): the Tm in data set [1] came to 60.6 °C. Also, the folding enthalpy in data set [2] is -42.4 kcal/mol.

For GCGAATTATCGC ((((....)))), the Tm in data set [1] amounted to 47.8 °C. In data set [2], the folding enthalpy is -21.3 kcal/mol.

In the case of GCGAATTGTCGC ((((....)))), the Tm in data set [1] turned out to be 46 °C. In addition, in data set [2], the folding enthalpy was -17 kcal/mol.

GCGACACGAAAGTGCGC (((.(((....)))))): in data set [1], the Tm was determined as 63.9 °C. In addition, in data set [2], the folding enthalpy is -22.7 kcal/mol.

Take GCGACACTCGC ((((...)))): in data set [1], the Tm came to 53.1 °C. The folding enthalpy in data set [2] was -18.2 kcal/mol.

In the case of GCGACAGCTCGC ((((....)))), in data set [1], the Tm was found to be 67 °C. The folding enthalpy in data set [2] was -9.44 kcal/mol.

Turning to GCGACAGTTCGC ((((....)))), in data set [1], the Tm was 47.7 °C. Further, the folding enthalpy in data set [2] is -17.4 kcal/mol.

For the sequence GCGACATTTCGC ((((....)))), the Tm in data set [1] came out at 48.8 °C. Further, the folding enthalpy in data set [2] was -22 kcal/mol.

In the case of GCGACCAATCGC ((((....)))), the Tm in data set [1] was determined as 44 °C. Besides, the folding enthalpy in data set [2] is -23.6 kcal/mol.

Consider GCGACCAGTCGC ((((....)))), for which the Tm in data set [1] was 57.3 °C. Also, the folding enthalpy in data set [2] was -32.7 kcal/mol.

As to GCGACCGAAAGGTAGCGC ((((((....)))..))), in data set [1], the Tm came to 68.5 °C. Moreover, in data set [2], the folding enthalpy was -31.7 kcal/mol.

Regarding GCGACCGAAAGGTATCGC ((((((....)))..))), the Tm in data set [1] stood at 50.5 °C. The folding enthalpy in data set [2] was -27.7 kcal/mol.

With GCGACCGAAAGGTGCGC ((((((....))).))), in data set [1], the Tm is 67.1 °C. The folding enthalpy in data set [2] is -28.9 kcal/mol.

Regarding GCGACCGGAAACAGCCGC (((.(.(....).).))), the Tm in data set [1] worked out at 32.5 °C. Further, the folding enthalpy in data set [2] was -21.1 kcal/mol.

As to GCGACCGGAAACGGTTGC ((.((((....)))).)), the Tm in data set [1] was found to be 64.6 °C. Moreover, in data set [2], the folding enthalpy was -41.1 kcal/mol.

On to GCGACCTCTCGC ((((....)))), for which, in data set [1], the Tm was found to be 46.9 °C. Moreover, in data set [2], the folding enthalpy is -18.6 kcal/mol.

Turning to GCGACGAGTCGC ((((....)))), the Tm in data set [1] is 60.6 °C. The folding enthalpy in data set [2] was -36.6 kcal/mol.

On to GCGACGATTCGC ((((....)))), for which the Tm in data set [1] amounted to 44.6 °C. Besides, the folding enthalpy in data set [2] was -15.9 kcal/mol.
